Experimental findings from ChEMBL document CHEMBL2390883, “Dissecting the pharmacophore of curcumin. Which structural element is critical for which action?” (J Nat Prod, 2013) are described below.

Active and inactive are the calls of the source. No cut-off for these calls is given here.

For data set [1], the species on record is Homo sapiens. Kind of data set: (§1) Inhibition of NF-kappaB in human 5.1 cells assessed as inhibition of TNFalpha-induced HIV-1-LTR activation after 6 hrs by luciferase reporter gene assay. It is filed as cell-based. A digest of the protocol:
(§2)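 Jurkat-derived 5.1 clone, stably carrying HIV-LTR-driven luciferase and maintained under G418. Cells were preincubated with compound at the indicated doses, then stimulated with TNFα for 6 h (methods give 20 ng/mL, legend 2 ng/mL). Luciferase was read from lysate. Output is % inhibition versus TNFα alone; IC50 from curve fitting.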

Data set [2] concerns the target T1, Nuclear factor erythroid 2-related factor 2 (Homo sapiens) (UniProt Q16236).
T1 sequence (whole entry): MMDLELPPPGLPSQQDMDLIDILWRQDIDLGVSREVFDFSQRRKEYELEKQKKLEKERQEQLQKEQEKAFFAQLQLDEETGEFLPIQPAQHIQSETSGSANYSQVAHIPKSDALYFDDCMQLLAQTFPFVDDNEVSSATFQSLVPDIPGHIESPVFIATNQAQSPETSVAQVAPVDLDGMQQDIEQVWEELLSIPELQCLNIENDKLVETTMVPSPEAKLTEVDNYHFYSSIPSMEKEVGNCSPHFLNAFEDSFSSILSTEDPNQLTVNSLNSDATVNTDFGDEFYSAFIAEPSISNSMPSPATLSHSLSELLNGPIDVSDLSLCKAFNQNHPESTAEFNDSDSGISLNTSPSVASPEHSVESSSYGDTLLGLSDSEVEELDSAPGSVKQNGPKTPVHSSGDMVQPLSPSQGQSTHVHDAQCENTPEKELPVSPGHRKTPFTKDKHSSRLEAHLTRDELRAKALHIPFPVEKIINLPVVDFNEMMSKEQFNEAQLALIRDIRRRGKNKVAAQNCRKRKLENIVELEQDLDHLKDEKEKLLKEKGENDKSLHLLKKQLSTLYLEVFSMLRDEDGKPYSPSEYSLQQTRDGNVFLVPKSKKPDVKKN
Put plainly: Activation of Nrf2/ARE-mediated transcription in human SK-N-SH cells after 6 hrs by luciferase reporter gene assay. The format is cell-based. Summed up:
(§3)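 SK-N-SH cells were transiently transfected with pGL3-ARE-Luc. After 24 h they were exposed to increasing concentrations of compound for 6 h. Cells were washed in PBS and lysed in Tris-phosphate pH 7.8 buffer with MgCl₂, DTT, Triton X-100 and glycerol, then luciferase activity was read in the supernatant. Output is fold induction over untreated cells; three independent experiments, mean SD, Student's t test.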

The subject of data set [3] is SK-N-SH. Kind of data set: Cytotoxicity against human SK-N-SH cells after 6 hrs. It is filed as cell-based.
For data set [4], the system named is HeLa. Put plainly: Cytotoxicity against human HeLa cells after 12 hrs. The format is cell-based.
For data set [5], the system named is Jurkat. Put plainly: Cytotoxicity against human Jurkat cells after 6 hrs. The format is cell-based.
The subject of data set [6] is Human immunodeficiency virus 1. Kind of data set: Antiviral activity against VSV-G protein pseudotyped human immunodeficiency virus 1 infected in human Jurkat cells assessed as inhibition of HIV-1 replication incubated 30 mins prior to infection measured after 12 hrs by luciferase reporter gene assay relative to curcumin. The format is functional.
For data set [7], the target named is T1, Nuclear factor erythroid 2-related factor 2 (Homo sapiens). Kind of data set: Activation of Nrf2/ARE-mediated transcription in human SK-N-SH cells at high concentration after 6 hrs by luciferase reporter gene assay. It is filed as cell-based. Summed up: as §3
Data set [8] shares this target. Kind of data set: Activation of Nrf2/ARE-mediated transcription in human SK-N-SH cells at low concentration after 6 hrs by luciferase reporter gene assay. The format is cell-based. A digest of the protocol: as §3
For data set [9], the system named is Human immunodeficiency virus 1. Kind of data set: Antiviral activity against VSV-G protein pseudotyped human immunodeficiency virus 1 infected in human Jurkat cells assessed as inhibition of HIV-1 replication incubated 30 mins prior to infection measured after 12 hrs by luciferase reporter gene assay. It is filed as functional, organism-based. A digest of the protocol:
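Jurkat cells at 10⁶/mL were pretreated with compounds at increasing doses for 30 min. They were then infected with VSV-G-pseudotyped pNL4-3.Luc.R⁻E⁻ (200 ng p24). Firefly luciferase was read in lysates (Tris-phosphate pH 7.8, Triton X-100) 12 h after infection. Values are % activation versus untreated infected cells (100%), given as mean ± SD of independent experiments; IC₅₀ by curve fitting.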

Data set [10] can be described thus: Inhibition of Tat-induced HIV-1-Long terminal repeat transactivation in human Hela Tat-Luc cells after 12 hrs by luciferase reporter gene assay. It is filed as cell-based. The settings on record: Human immunodeficiency virus 1, HeLa. Summed up:
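HeLa cells stably transfected with pLTR-Luc and pcDNA3-Tat were exposed to compound at the indicated doses, or to DRB (50 μM) as reference, for 12 h. Luciferase activity was then measured. Output is % activation relative to untreated cells; four independent experiments, mean SD, Student's t test; IC50 from curve fitting.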

For data set [11], the target named is Mitogen-activated protein kinase; ERK1/ERK2 (Homo sapiens) (UniProt P27361+P28482). Kind of data set: Inhibition of PMA-induced ERK 1/2 phosphorylation in human Jurkat cells after 30 mins by Western blotting analysis. It is filed as cell-based. A digest of the protocol:
(§4)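 Jurkat cells (10⁶/mL) were preincubated 30 min with compound, then given PMA (50 ng/mL) for 15 min. Protein was extracted in NP-40 lysis buffer with protease and phosphatase inhibitors. 30 μg per lane was run on 10% SDS-PAGE and transferred to nitrocellulose. Blots were probed for phospho- and total ERK1/2, JNK, p65 and IκBα (incl. phospho-Ser32/36), with tubulin as loading control.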

Data set [12] concerns the target Transcription factor p65 (Homo sapiens) (UniProt Q04206). Put plainly: Inhibition of PMA-induced NF-kappaB p65 phosphorylation in human Jurkat cells after 30 mins by Western blotting analysis. It is filed as cell-based. A digest of the protocol:
as §4

Data set [13] concerns the target Mitogen-activated protein kinase 8 (Homo sapiens) (UniProt P45983). Put plainly: Inhibition of PMA-induced JNK1 phosphorylation in human Jurkat cells after 30 mins by Western blotting analysis. The format is cell-based. Summed up:
as §4

The test system of data set [14] is Jurkat. Put plainly: Inhibition of PMA-induced NF-kappaB activation in human Jurkat cells assessed as inhibition of IkappaBalpha degradation after 30 mins by Western blotting analysis. It is filed as cell-based. Summed up: as §4
Data set [15] deals with Jurkat. Kind of data set: Inhibition of PMA-induced NF-kappaB activation in human Jurkat cells assessed as inhibition of IkappaBalpha phosphorylation after 30 mins by Western blotting analysis. The format is cell-based. Summed up: as §4
The nature of data set [16]: as §1. It is filed as cell-based. Summed up:
as §2

For data set [17], the target named is Mitogen-activated protein kinase 9 (Homo sapiens) (UniProt P45984). Kind of data set: Inhibition of PMA-induced JNK2 phosphorylation in human Jurkat cells after 30 mins by Western blotting analysis.
Mitogen-activated protein kinase 9 (Homo sapiens), sequence (P45984 whole entry, looked up): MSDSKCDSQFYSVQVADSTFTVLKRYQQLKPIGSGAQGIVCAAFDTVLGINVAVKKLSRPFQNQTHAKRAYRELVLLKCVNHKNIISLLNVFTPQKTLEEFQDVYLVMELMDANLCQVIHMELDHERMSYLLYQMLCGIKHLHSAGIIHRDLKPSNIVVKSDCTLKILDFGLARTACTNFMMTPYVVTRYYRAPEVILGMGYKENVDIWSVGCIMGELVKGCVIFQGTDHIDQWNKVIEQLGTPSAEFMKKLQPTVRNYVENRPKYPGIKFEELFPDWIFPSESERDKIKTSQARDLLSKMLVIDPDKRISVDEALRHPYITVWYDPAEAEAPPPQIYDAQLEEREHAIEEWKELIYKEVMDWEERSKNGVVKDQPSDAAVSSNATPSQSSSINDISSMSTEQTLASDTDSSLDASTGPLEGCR

Transcription factor p65 (Homo sapiens), sequence (Q04206 whole entry): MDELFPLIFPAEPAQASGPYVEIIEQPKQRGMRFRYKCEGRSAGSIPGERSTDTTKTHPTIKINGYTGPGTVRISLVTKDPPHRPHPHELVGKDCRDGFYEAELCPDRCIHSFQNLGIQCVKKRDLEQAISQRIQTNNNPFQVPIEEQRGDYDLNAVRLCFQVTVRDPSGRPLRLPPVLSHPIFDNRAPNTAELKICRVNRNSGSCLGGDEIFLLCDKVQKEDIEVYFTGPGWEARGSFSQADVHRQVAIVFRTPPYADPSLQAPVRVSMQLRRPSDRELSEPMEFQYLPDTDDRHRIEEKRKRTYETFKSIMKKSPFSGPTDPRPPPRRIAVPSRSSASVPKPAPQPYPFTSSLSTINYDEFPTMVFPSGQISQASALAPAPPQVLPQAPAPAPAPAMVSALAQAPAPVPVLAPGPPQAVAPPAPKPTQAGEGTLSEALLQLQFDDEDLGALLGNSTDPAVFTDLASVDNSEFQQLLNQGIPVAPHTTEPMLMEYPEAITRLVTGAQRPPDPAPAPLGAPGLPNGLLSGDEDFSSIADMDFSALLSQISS
Mitogen-activated protein kinase; ERK1/ERK2 (Homo sapiens), sequence (P27361 whole entry, looked up): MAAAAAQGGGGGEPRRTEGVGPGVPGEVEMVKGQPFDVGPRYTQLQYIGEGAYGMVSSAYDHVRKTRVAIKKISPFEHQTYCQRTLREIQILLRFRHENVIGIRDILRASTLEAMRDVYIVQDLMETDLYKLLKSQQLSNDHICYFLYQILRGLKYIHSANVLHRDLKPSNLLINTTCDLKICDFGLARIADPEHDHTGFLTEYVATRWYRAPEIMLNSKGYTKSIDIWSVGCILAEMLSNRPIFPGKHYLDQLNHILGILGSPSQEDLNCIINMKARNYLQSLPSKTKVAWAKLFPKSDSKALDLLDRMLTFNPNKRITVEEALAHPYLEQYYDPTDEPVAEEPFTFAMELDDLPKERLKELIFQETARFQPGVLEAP
Mitogen-activated protein kinase; ERK1/ERK2 (Homo sapiens), sequence (P28482 whole entry, looked up): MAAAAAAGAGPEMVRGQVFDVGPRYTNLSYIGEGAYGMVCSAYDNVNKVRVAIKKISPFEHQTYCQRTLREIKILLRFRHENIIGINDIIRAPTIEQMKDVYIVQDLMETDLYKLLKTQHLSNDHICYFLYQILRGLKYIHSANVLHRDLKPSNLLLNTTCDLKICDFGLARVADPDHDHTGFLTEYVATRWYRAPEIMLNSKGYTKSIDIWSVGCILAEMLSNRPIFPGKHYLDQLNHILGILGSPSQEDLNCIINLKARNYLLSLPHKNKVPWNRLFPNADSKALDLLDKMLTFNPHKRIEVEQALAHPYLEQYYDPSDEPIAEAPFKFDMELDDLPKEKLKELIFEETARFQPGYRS
Mitogen-activated protein kinase 8 (Homo sapiens), sequence (P45983 whole entry): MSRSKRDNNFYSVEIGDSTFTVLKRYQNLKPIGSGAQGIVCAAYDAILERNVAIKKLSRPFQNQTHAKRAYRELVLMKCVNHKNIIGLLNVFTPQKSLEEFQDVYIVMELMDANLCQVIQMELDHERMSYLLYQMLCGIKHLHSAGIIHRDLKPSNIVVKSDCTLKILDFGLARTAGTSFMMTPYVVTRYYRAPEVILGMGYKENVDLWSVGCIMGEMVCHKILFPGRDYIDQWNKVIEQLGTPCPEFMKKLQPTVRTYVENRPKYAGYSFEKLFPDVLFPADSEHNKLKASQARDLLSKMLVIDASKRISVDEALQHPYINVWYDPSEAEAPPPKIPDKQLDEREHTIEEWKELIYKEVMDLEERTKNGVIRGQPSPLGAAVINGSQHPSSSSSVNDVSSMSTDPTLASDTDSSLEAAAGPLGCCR

Regarding `COc1cc(CCC(=O)CC(=O)CCc2cc(CCC(C)C)c(O)c(OC)c2)cc(CCC(C)C)c1O`, in data set [1], the inhibition entry is “Active”.
With `COc1cc(/C=C/C(=O)/C=C/c2cc(CC=C(C)C)c(O)c(OC)c2)cc(CC=C(C)C)c1O`, the outcome in [2] was inactive. Besides, the inhibition entry in [1] was “Active”.
Consider `COc1cc(/C=C/C(=O)/C=C/c2ccc(O)c(OC)c2)ccc1O`, for which the Activity entry in data set [3], in data set [4] and in data set [5] was “Non-toxic” each time. In addition, the Ratio in data set [6] turned out to be 4. Besides, in data set [7], the result was inactive. The outcome in data set [8] and in data set [9] was Active. The IC50 in data set [10] came out at 4.7 µM; in data set [16] it was 4.92 µM. In [11], the inhibition entry was “inactive”. In addition, the inhibition result in data set [12], in [13], in [14], in [15] and in data set [17] was “Dose-dependent effect” each time.
For `COc1cc(CCC(=O)CC(=O)CCc2ccc(O)c(OC)c2)ccc1O`, the outcome in data set [2] was inactive. Further, the inhibition result in data set [1] is “Active”.
In the case of `COc1cc(/C=C/C(=O)CC(=O)/C=C/c2cc(CC=C(C)C)c(O)c(OC)c2)cc(CC=C(C)C)c1O`, in data set [2], the outcome was inactive. The inhibition entry in data set [1] is “inactive”.
As to `COc1cc(/C=C/C(=O)CC(=O)/C=C/c2ccc(O)c(OC)c2)ccc1O` [CURCUMIN], the result in data set [2] and in [9] was Active. The IC50 in data set [16] is 16.4 µM.
